{
  "source": "paper PMC3268052",
  "about": "(Journal of Molecular Biology, 2011)",
  "molecules": {"B1": {"name": "PKR (protein)", "chain": "AGDLSAGFFMEELNTYRQKQGVVLKYQELPNSGPPHDRRFTFQVIIDGREFPEGEGRSKKEAKNAAAKLAVEILNKEKKAVSPLLLTTTNSSEGLSMGNYIGLINRIAQKKRLTVNYEQCASGVHGPEGFHYKCKMGQKEYSIGTGSTKQEAKQLAAKLAYLQILSEETSVKSDYLSSGSFATTCESQSNSLVTSTLASESSSEGDFSADTSEINSNSDSLNSSSLLMNGLRNNQRKAKRSLAPRFDLPDMKETKYTVDKRFGMDFKEIELIGSGGFGQVFKAKHRIDGKTYVIKRVKYNNEKAEREVKALAKLDHVNIVHYNGCWDGFDYDPETSDDSLESSDYDPENSKNSSRSKTKCLFIQMEFCDKGTLEQWIEKRRGEKLDKVLALELFEQITKGVDYIHSKKLIHRDLKPSNIFLVDTKQVKIGDFGLVTSLKNDGKRTRSKGTLRYMSPEQISSQDYGKEVDLYALGLILAELLHVCDTAFETSKFFTDLRDGIISDIFDKKEKTLLQKLLSKKPEDRPNTSEILRTLTVWKKSPEKNERHTC"}},
  "key": {"[1]": {"target": "T1, PKR (Homo sapiens, UniProt P19525)", "T1 sequence (P19525 whole entry)": "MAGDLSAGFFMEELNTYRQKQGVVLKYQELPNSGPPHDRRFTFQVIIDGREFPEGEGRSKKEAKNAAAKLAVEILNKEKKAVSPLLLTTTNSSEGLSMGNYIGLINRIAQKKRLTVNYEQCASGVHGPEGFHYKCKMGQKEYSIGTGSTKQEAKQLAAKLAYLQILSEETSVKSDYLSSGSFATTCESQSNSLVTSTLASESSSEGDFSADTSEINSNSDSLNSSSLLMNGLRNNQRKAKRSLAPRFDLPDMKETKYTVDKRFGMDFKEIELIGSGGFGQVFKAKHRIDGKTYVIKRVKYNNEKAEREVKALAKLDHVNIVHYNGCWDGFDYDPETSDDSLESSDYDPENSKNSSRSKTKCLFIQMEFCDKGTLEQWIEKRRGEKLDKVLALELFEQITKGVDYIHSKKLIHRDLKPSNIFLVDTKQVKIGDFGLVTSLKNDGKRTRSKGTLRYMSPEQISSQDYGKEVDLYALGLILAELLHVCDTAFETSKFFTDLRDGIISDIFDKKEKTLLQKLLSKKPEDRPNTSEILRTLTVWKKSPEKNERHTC", "assay": "analytical ultracentrifugation", "conditions": "cited from earlier work"}, "[2]": {"target": "T1, PKR", "format": "binding", "how_it_was_run": "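PKR was purified via heparin–Sepharose then hydroxyapatite and titrated into 15 nM BODIPY-labeled heparin oligosaccharides (dp2–dp8) in AU75 buffer, pH 7.5, 20 °C; NaCl was raised to 100 or 125 mM where noted. Excitation 488 nm and emission 515 nm, 6 nm bandwidths. Each point averages three 5-s background-corrected reads, with 5 min equilibration. Kd came from a hyperbolic fit, and fold-difference is the ratio of Kd values.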"}, "[3]": {"target": "T1, PKR", "assay": "PKR autophosphorylation activation assay", "format": "biochemical", "conditions": "100 nM PKR, P50 buffer, 0.4 mM ATP, 20 min, 32 °C", "how_it_was_run": "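Autophosphorylation of 100 nM PKR with heparin oligosaccharide activators over a concentration range. P50 buffer: 20 mM Hepes pH 7.5, 50 mM KCl, 5 mM MgCl2, 0.1 mM TCEP. Reactions contained 0.4 mM ATP plus 2 μCi [γ-32P]ATP and ran 20 min at 32 °C. Background autophosphorylation without activator and a 40-bp dsRNA (100 nM) served as references.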"}, "[4]": {"target": "T1, PKR", "conditions": "cited from earlier work"}, "[5]": {"target": "T1, PKR", "assay": "Fluorescence anisotropy competition of bdp8 with unlabeled dp8", "format": "binding", "conditions": "competition of 500 nM bdp8 + 500 nM PKR with unlabeled ligand", "how_it_was_run": "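Unlabeled heparin oligosaccharide was titrated against 500 nM BODIPY-labeled oligosaccharide plus 500 nM PKR. Run in AU75 buffer (75 mM NaCl, 20 mM Hepes, 0.1 mM EDTA, 0.1 mM TCEP, pH 7.5) at 20 °C. Anisotropy read at excitation 488 nm and emission 515 nm, with 5 min equilibration between points. The competition curve was fitted to yield Kd, which sets the fixed β11 value.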"}, "[6]": {"target": "T1, PKR", "assay": "Sedimentation velocity", "format": "binding", "conditions": "for s(P2H2) / s(PH): uncorrected"}, "[7]": {"target": "the molecule itself", "assay": "sedimentation velocity analytical ultracentrifugation"}, "[8]": {"conditions": "Model A with L22 fixed equal to L20, SV"}},
  "note": "Like-named read-outs stand apart in the source and are kept apart here.",
  "data": [
    {"molecule": "PKR (from UniProt P19525)", "values": [
      {"measurement": "Kd", "setting": "[1]", "result": 500, "unit": "µM"}
    ]},
    {"molecule": "heparin disaccharide [dp2]", "values": [
      {"measurement": "Fold weaker binding affinity than dp8", "setting": "[2]", "result": "~150", "unit": "fold"},
      {"measurement": "Kd", "setting": "[2]; BODIPY-labeled oligosaccharide, 75 mM NaCl", "result": "32.6 ± 7.4", "unit": "µM"}
    ]},
    {"molecule": "heparin hexasaccharide [dp6]", "values": [
      {"measurement": "Activation of PKR autophosphorylation", "setting": "[3]", "result": "stimulated"},
      {"measurement": "Activation of PKR, relative activity in earlier studies", "setting": "[4]", "result": "considerably less active than dp8"}
    ]},
    {"molecule": "heparin octasaccharide [dp8]", "values": [
      {"measurement": "Activation of PKR autophosphorylation", "setting": "[3]", "result": "stimulated"},
      {"measurement": "Kd", "setting": "[2]; 15 nM labeled heparin oligosaccharide, 75 mM NaCl, 20 °C, hyperbolic fit", "result": 0.224, "unit": "µM"},
      {"measurement": "Kd", "setting": "[2]; 100 mM NaCl", "result": "2.61 ± 0.05", "unit": "µM"},
      {"measurement": "Kd", "setting": "[2]; 125 mM NaCl", "result": "19 ± 1.9", "unit": "µM"},
      {"measurement": "Kd", "setting": "[5]", "result": "0.262 ± 0.021", "unit": "µM"},
      {"measurement": "Enhancement of PKR dimerization affinity", "setting": "[6]", "result": "about 4 fold"},
      {"measurement": "g(s*) peak maximum", "setting": "[6]; 60 μM dp8, 2 μM PKR", "result": "~ 4.0 S"},
      {"measurement": "g(s*) peak maximum", "setting": "[6]; 60 μM dp8, 16 μM PKR", "result": "about 4.4 S"},
      {"measurement": "s(P2H2)", "setting": "[6]; [8]", "result": 6.21, "unit": "Svedbergs"},
      {"measurement": "s(PH)", "setting": "[6]; [8]", "result": 4.14, "unit": "Svedbergs"},
      {"measurement": "s(P2H2)", "setting": "[6]; Model A, SV", "result": 5.98, "unit": "Svedbergs"},
      {"measurement": "s(PH)", "setting": "[6]; Model A, SV", "result": 3.98, "unit": "Svedbergs"},
      {"measurement": "Frictional ratio f/f0 of PKR upon binding of dp8", "setting": "[6]; decrease from 1.56 for free PKR monomer", "result": 1.47}
    ]},
    {"molecule": "B1", "values": [
      {"measurement": "Kd", "setting": "[7]", "result": 404, "unit": "µM"}
    ]}
  ]
}
